Most compounds without a hit are left out; they make up all but 6% or so of the library.
Ecoli WT expand – growth inhibitors of wild-type E. coli, primary screen, strain BW25113, expanded library, OD600; actives 0.15% (n = 98,000); growth inhibition, % at 100 µM; OD600 absorbance;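 active means growth inhibition above about 50% at one test dose, limit read from the data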;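 further: growth measured after 20 h incubation at 37 °C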
Ecoli tolC – growth inhibitors of E. coli tolC mutant, primary screen, strain BW25113 ΔtolC::kan, 384-well; growth inhibition, % at 10 µM (by protocol); actives 2.2% (n = 65,000); OD615; AID 573, 2007;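 active means growth inhibition at or above a cutoff equal to the mean over every tested compound plus 3 SD, cut at about 60% in these data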;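 further: growth measured after 20 h incubation at 37 °C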
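Test system – E. coli BW25113 ΔtolC::kan, tolC deletion mutant strain · Detection – OD at 615 nm · Buffer or medium – LB with kanamycin 50 µg/mL · Times – 20 h compound exposure of bacteria at 37 °C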
PostGolgi yeast – phenotypic screen on post-Golgi transport, primary screen; post-Golgi transport phenotypic cell assay; inhibition, % at 10 µM; actives 0.9% (n = 98,000); AID 739, 2007;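 further: yeast cells grown in 1536-well plates; yeast grown about 18 h at 30C before absorbance read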
EphB4 ephrin blk – EphB4-ephrin-B2 interaction antagonists, primary screen, biochemical, TNYL-RAW peptide probe, fluorescence polarization; Ephrin type-B receptor 4 (Homo sapiens), P54760; EphB4 LBD / TNYL-RAW-Alexa532 peptide; inhibition, % at 7 µM; actives 0.15% (n = 97,000);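 active means inhibition above the screen-wide mean inhibition plus 3 SD, cut at about 15% in these data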
PostGolgi ctrl – growth inhibition of yeast control strain, primary screen, counter-screen for post-Golgi transport modulator project. efflux-deficient yeast background strain, growth absorbance A615, 16 h. inhibition, % at 10 µM. actives 5% (n = 98,000)
Of the large screens only hits and unclear results are named; the others gave an inactive call; ! = a repeat was not active. Unless noted, no stated cut-off is given here; in the data, active means inhibition above about 30%; inactive means the rest.

O=C(OCc1ccc(F)cc1)c1ccc2c(c1)-c1ccccc1C2=O	PostGolgi ctrl 38 (no result: Ecoli tolC)
O=C(CSc1ccsc1[N+](=O)[O-])NCCc1ccc(Cl)cc1	none (no result: Ecoli tolC)
CC1=C(C(=O)Nc2cccc(C)n2)C(c2ccc3c(c2)OCO3)C2=C(CC(c3ccco3)CC2=O)N1 (centres undefined)	none
Cc1cccc(N2CCN(C(=O)c3c(C)nn(Cc4ccccc4Cl)c3C)CC2)c1C	PostGolgi ctrl 38 (no result: Ecoli tolC)
Cc1c(CCOC(=O)C23CC4CC(CC(C)(C4)C2)C3)sc[n+]1Cc1ccccc1	PostGolgi ctrl 34 (no result: Ecoli tolC)
O=C(N/N=C/c1ccc(F)cc1)c1sccc1OCc1ccc(F)cc1	PostGolgi ctrl 34 (no result: Ecoli tolC)
O=S(=O)(Nc1ccc(-n2cccc2)cc1)c1ccc(Cl)cc1Cl	PostGolgi ctrl 67 (no result: Ecoli tolC)
Nc1cccc(-c2nc3ccccc3s2)c1	PostGolgi ctrl 31 (no result: Ecoli tolC)
O=C1c2ccccc2C(O)(c2ncc[nH]2)N1CCc1ccccc1 (centres undefined)	none (no result: Ecoli tolC)
CCOC(=O)CSc1nc2sc3c(c2c(=O)n1C1CCCCC1)CCN(C)C3	none (no result: Ecoli WT expand, Ecoli tolC, PostGolgi yeast, PostGolgi ctrl)
COC(=O)c1c(-c2ccco2)csc1NC(=O)C1CC=CCC1C(=O)O (centres undefined)	none
Cc1cc(OCc2nn[nH]n2)c2c(C)c(CC(=O)O)c(=O)oc2c1	none
Cc1nc(SCC(=O)NCCc2ccc(Cl)cc2)nc(C)c1C	none (no result: Ecoli tolC)
CCCOc1ccccc1NC(=O)c1c(-c2ccccc2)noc1C	Ecoli tolC 72
Cc1cc(NC(=O)CN2CCc3ccccc3C2)nc2c1c(=O)oc1ccccc12	none (no result: Ecoli WT expand, PostGolgi yeast, EphB4 ephrin blk, PostGolgi ctrl)
CCCCCc1ccc(-c2ccc(=O)[nH]n2)cc1	PostGolgi ctrl 31
O=c1oc2cc(Oc3c([N+](=O)[O-])cc(C(F)(F)F)cc3[N+](=O)[O-])ccc2c2c1CCCC2	PostGolgi yeast 106, PostGolgi ctrl 85 (no result: Ecoli tolC)
OCCCCNCc1ccc(OCc2ccc(Cl)cc2Cl)cc1	PostGolgi yeast 51.3 (no result: Ecoli tolC)
COC(=O)c1ccc(CSc2nnnn2Cc2ccccc2)cc1	none
Cc1cc(NCCCN2CCOCC2)n2ncc(-c3ccc(Cl)cc3)c2n1	PostGolgi yeast 84.8, PostGolgi ctrl 30.6
COc1ccc(C)cc1NC(=O)CSc1nnc(CC(=O)Nc2ccccc2C)n1C	none (no result: Ecoli tolC)
N#Cc1c(N)sc2c1CCN(CCc1ccccc1)C2	none (no result: Ecoli WT expand, Ecoli tolC, PostGolgi yeast, PostGolgi ctrl)
CC(C)NS(=O)(=O)c1ccc(OCC(=O)Nc2ccc(F)cc2F)cc1	none (no result: Ecoli tolC)
Oc1ccc(Nc2nc(-c3ccc4ccccc4c3)cs2)cc1	PostGolgi yeast 93.2, PostGolgi ctrl 82.3 (no result: Ecoli tolC)
Cc1c(-c2cccs2)[n+](=O)c2c(n1[O-])CCCCC2	none
CCC(Oc1ccccc1)C(=O)Nc1ccccc1OC (centres undefined)	PostGolgi ctrl 31.1
N#CC1=C(N)N2C(=C(C#N)C13CCN(Cc1ccccc1)CC3)Nc1ccccc12	PostGolgi ctrl 30
CCCC/C(O)=N\S(=O)(=O)c1ccc(N=NN(C)C)cc1	none (no result: Ecoli WT expand, Ecoli tolC, PostGolgi yeast, PostGolgi ctrl)
Nc1c(C(=O)NCc2ccc(Cl)cc2)sc2nc3c(c(C(F)(F)F)c12)CCC3	none (no result: Ecoli tolC)
CC(=O)NCCNC(=O)CCNC(=O)c1ccc(Cl)cc1	none (no result: Ecoli tolC)
CCC(Oc1ccccc1)C(=O)Nc1ccc(-c2nnc(-c3ccco3)o2)cc1 (centres undefined)	Ecoli tolC 66.1
CCN(CC)C(=O)C1CCN(Cc2ccc(Br)cc2)CC1	PostGolgi yeast 61
CCOC(=O)c1cc2sc(C)cc2n1CC(=O)Nc1cccc(C)c1C	none (no result: EphB4 ephrin blk)
Clc1ccc(-c2nnc3cccc(Cl)n23)c(Cl)c1	none (no result: Ecoli tolC)
Cc1c(Cc2ccccc2)c(=O)oc2c(C)c(OCc3nn[nH]n3)ccc12	PostGolgi yeast 30.8
O=C1N(CC(=O)N2CCc3ccccc32)CCN1Cc1ccccc1Cl	none
CCSc1nnc(-c2cccnc2)n1-c1ccc(Cl)c(C)c1	none (no result: Ecoli tolC)
Cc1csc(SCC(=O)NCc2cccs2)n1	PostGolgi ctrl 38
O=S(=O)(c1ccc2ccccc2c1)N(CC(O)COCc1ccco1)c1ccccc1 (centres undefined)	PostGolgi ctrl 30.9 (no result: Ecoli tolC)
COC(=O)C(C(C)=O)C1=C/C(=N\S(=O)(=O)c2ccc(C)cc2)c2ccccc2C1=O (centres undefined)	none (no result: Ecoli tolC)
COCCNC(=O)c1cc2oc3ccccc3c2n1C	none (no result: Ecoli tolC)
Cc1ccc(C(=O)Nc2ccc3c(c2)CCC3)o1	none (no result: EphB4 ephrin blk)
O=C(CCl)N(c1ccc(Cl)cc1)c1c[nH]c2ccccc12	PostGolgi ctrl 44 (no result: Ecoli tolC)
CCn1c(=O)c2cc(C(=O)N3CCN(C(=O)c4ccco4)CC3)sc2c2ccccc21	Ecoli tolC 98 (no result: Ecoli WT expand, PostGolgi yeast, EphB4 ephrin blk, PostGolgi ctrl)
CCOc1cc(/C=N/O)cc(Br)c1OCc1ccc(Cl)cc1	PostGolgi ctrl 37 (no result: Ecoli tolC)
C=CCc1cc(C)ccc1OCC(O)CN1CCN(c2ccccc2)CC1 (centres undefined)	Ecoli tolC 67
CCOC(=O)c1nnc(-c2cccs2)nc1Oc1ccc(Cl)cc1	PostGolgi ctrl 47 (no result: Ecoli tolC)
COc1ccc(C2CC(c3ccccc3)n3nc(NC(=O)c4cccs4)nc3N2)cc1 (centres undefined)	Ecoli tolC 65
CC1CCN(C2CC(=O)N(c3ccc(Br)cc3Br)C2=O)CC1 (centres undefined)	none (no result: Ecoli WT expand, PostGolgi yeast, EphB4 ephrin blk, PostGolgi ctrl)
CCCCCOC(=O)Cc1c(O)c2ccccc2[nH]c1=O	none
Cc1[nH]c(=O)c(C(=O)/C=C/c2ccccc2F)c2c1CCCC2	PostGolgi ctrl 30 (no result: Ecoli tolC)
O=[N+]([O-])/C=C/c1c(OCc2ccccc2)ccc2ccccc12	PostGolgi yeast 105, PostGolgi ctrl 99 (no result: Ecoli tolC)
COc1ccc(Cn2c(CCC(=O)NCc3ccco3)nc3cccnc32)cc1	none
CC(Sc1ccsc1[N+](=O)[O-])C(=O)NCCc1ccc(Cl)cc1 (centres undefined)	PostGolgi yeast 70, PostGolgi ctrl 34 (no result: Ecoli tolC)
COc1ccc(C2CC(c3ccc(Cl)cc3)Nc3nc(NC(=O)c4ccco4)nn32)cc1 (centres undefined)	none (no result: Ecoli WT expand, PostGolgi yeast, PostGolgi ctrl)
COc1ccc2c(c1)C(C)=CC(C)(C)N2C(=O)CSc1nnc(-c2ccc(C)cc2)o1	PostGolgi yeast 52.0
CCOC(=O)Nc1ccc(S(=O)(=O)Nn2cnnc2)cc1	none
S=C(NN=C1C2CC3CC(C2)CC1C3)Nc1ccccc1	none (no result: Ecoli tolC)
CC(=O)Cc1nsc(NC(=O)c2cn(-c3ccccc3)nc2-c2ccc(Br)cc2)n1	none (no result: Ecoli tolC)
O=Nc1c(O)n(Cc2ccc(Cl)cc2Cl)c2ccccc12	PostGolgi yeast 34, PostGolgi ctrl 65 (no result: Ecoli tolC)
Cc1cc(C)nc(NS(=O)(=O)c2ccc(NC(=S)NC(=O)C(C)C)cc2)n1	none (no result: Ecoli WT expand, Ecoli tolC, PostGolgi yeast, PostGolgi ctrl)
COc1ccccc1NC(=O)CN1CCN(c2ccc(Cl)cc2)CC1	PostGolgi ctrl 32
Cc1ccc(Nc2nc(-c3c(C)nc4ncccn34)cs2)cc1	none (no result: Ecoli tolC)
Cc1cc(C2C(C#N)=C(N)OC3=C2C(=O)CC(C)(C)C3)c(C)s1 (centres undefined)	PostGolgi ctrl 40.6 (no result: Ecoli tolC)
Fc1ccc2c(c1)C(c1ccc(N3CCOCC3)cc1)=NNC(c1cccs1)=N2	PostGolgi ctrl 35.9 (no result: Ecoli tolC)
